Source: PMC10242637 (Saudi Pharmaceutical Journal : SPJ, 2023)

System: not listed separately
Assay: Calculation of physicochemical properties and descriptors
Conditions: 2b over the neutral analogue 2c; from calculated LogS7.4

| increase in LogS7.4 value [log unit] | Molecule |
| --- | --- |
| 1.3 | COc1ccc(/C=C/C(=O)N2CCN(Cc3ccccc3)CC2)cc1 [2b, (2E)-1-(4-benzylpiperazin-1-yl)-3-(4-methoxyphenyl) prop-2-en-1-one] |

System: not listed separately
Assay: Cytotoxicity against mammalian cells
Format: cell-based
Conditions: mouse, NCTC clone 929 (L929) fibroblasts
Procedure, shortened: (§1)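 NCTC clone 929 fibroblasts were seeded at 6 × 10^4 cells/well and exposed to test compound (200 to 1.5 μM, 1:2 dilutions) for 48 h at 37 °C in 5% CO2, with 0.5% v/v DMSO final. Viability was read by MTT at 570 nm, and CC50 was taken from sigmoid dose–response curves. SI = CC50 divided by the amastigote IC50. Two independent runs, each in duplicate.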

| Molecule | CC50 at 48 h [µM] |
| --- | --- |
| O=C(c1ccc(Cl)cc1)N1CCN(Cc2ccccc2)CC1 [1 g, 1‐benzyl‐4‐(4‐chlorobenzoyl)piperazine] | > 200 |
| COc1cc(C(=O)N2CCN(Cc3ccccc3)CC2)ccc1O [1a, (4-Benzylpiperazin-1-yl)(4-hydroxy-3-methoxyphenyl)methanone] | > 200 |
| COc1ccc(C(=O)N2CCN(Cc3ccccc3)CC2)cc1 [1b, (4-Benzylpiperazin-1-yl)(4-methoxyphenyl)methanone] | > 200 |
| COc1ccc(C(=O)N2CCC(Cc3ccccc3)CC2)cc1 [1c, 4-Benzyl-1-(4-methoxybenzoyl)piperidine] | > 200 |
| COc1cc(/C=C/C(=O)N2CCN(Cc3ccccc3)CC2)ccc1O [2a, (2E)-1-(4-benzylpiperazin-1-yl)-3-(4-hydroxy-3-methoxyphenyl)prop-2-en-1-one] | > 200 |
| COc1ccc(/C=C/C(=O)N2CCN(Cc3ccccc3)CC2)cc1 [2b, (2E)-1-(4-benzylpiperazin-1-yl)-3-(4-methoxyphenyl) prop-2-en-1-one] | > 200 |
| O=C(Cn1ccnc1[N+](=O)[O-])NCc1ccccc1 [BZN, Benznidazole, reference compound] | > 200 |

System: fibroblasts NCTC cells (clone 929)
Assay: Cytotoxicity against mammalian cells
Format: cell-based
Conditions: ratio between CC50 (NCTC) and IC50 (amastigote - TCA)
Procedure, shortened: as §1

| Molecule | SI (Selective Index) |
| --- | --- |
| COc1cc(C(=O)N2CCN(Cc3ccccc3)CC2)ccc1O [1a, (4-Benzylpiperazin-1-yl)(4-hydroxy-3-methoxyphenyl)methanone] | >5.6 |
| COc1ccc(/C=C/C(=O)N2CCN(Cc3ccccc3)CC2)cc1 [2b, (2E)-1-(4-benzylpiperazin-1-yl)-3-(4-methoxyphenyl) prop-2-en-1-one] | >7 |
| O=C(Cn1ccnc1[N+](=O)[O-])NCc1ccccc1 [BZN, Benznidazole, reference compound] | >40 |
| (2E)-1-(1-benzylpiperidin-4-yl)-3-(4-methoxyphenyl)prop-2-en-1-one [2c] | >11.2 |
| (2E)-3-(3,4-dihydroxyphenyl)-1-(4-phenylpiperazin-1-yl)prop-2-en-1-one [2d] | 2.8 |
| (3,4-dihydroxyphenyl)-(4-phenylpiperazin-1-yl)methanone [1d] | >5.7 |

Same assay, conditions: read-out: CC50 NCTC; NCTC cells (clone L929), 48 h, MTT

| Molecule | CC50 [µM] |
| --- | --- |
| (2E)-1-(1-benzylpiperidin-4-yl)-3-(4-methoxyphenyl)prop-2-en-1-one [2c] | > 200 |
| (2E)-3-(3,4-dihydroxyphenyl)-1-(4-phenylpiperazin-1-yl)prop-2-en-1-one [2d] | 57.2 ± 2 |
| (2E)-3-(4-hydroxy-3-methoxyphenyl)-1-(4-phenylpiperazin-1-yl)prop-2-en-1-one | > 200 |
| (3,4-dihydroxyphenyl)-(4-phenylpiperazin-1-yl)methanone [1d] | > 200 |
| (4-hydroxy-3-methoxyphenyl)(4-phenylpiperazin-1-yl)methanone [1e] | > 200 |
| (4-methoxyphenyl)(4-phenylpiperazin-1-yl)methanone [1f] | > 200 |

System: T. cruzi trypomastigotes (Y strain)
Assay: Anti-trypomastigote assay
Format: cell-based
Conditions: Trypanosoma cruzi, 24 h, read-out: IC50 (µM ± SD) T.c.T
Procedure, shortened: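 Y-strain trypomastigotes at 1 × 10^6 cells/well in RPMI 1640 were exposed to test compound (150 to 1.1 μM, 1:2 dilutions) for 24 h at 37 °C in 5% CO2, with 0.5% v/v DMSO final. Resazurin (0.011% v/v) was then added for 24 h and absorbance read at 570 nm. IC50 came from non-linear regression against untreated parasites as 100% viability. Two independent runs, each in duplicate.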

| Molecule | IC50 [µM] |
| --- | --- |
| O=C(c1ccc(Cl)cc1)N1CCN(Cc2ccccc2)CC1 [1 g, 1‐benzyl‐4‐(4‐chlorobenzoyl)piperazine] | > 150 |
| COc1cc(C(=O)N2CCN(Cc3ccccc3)CC2)ccc1O [1a, (4-Benzylpiperazin-1-yl)(4-hydroxy-3-methoxyphenyl)methanone] | > 150 |
| COc1ccc(C(=O)N2CCN(Cc3ccccc3)CC2)cc1 [1b, (4-Benzylpiperazin-1-yl)(4-methoxyphenyl)methanone] | > 150 |
| COc1ccc(C(=O)N2CCC(Cc3ccccc3)CC2)cc1 [1c, 4-Benzyl-1-(4-methoxybenzoyl)piperidine] | 65.3 ± 2.3 |
| COc1cc(/C=C/C(=O)N2CCN(Cc3ccccc3)CC2)ccc1O [2a, (2E)-1-(4-benzylpiperazin-1-yl)-3-(4-hydroxy-3-methoxyphenyl)prop-2-en-1-one] | > 150 |
| COc1ccc(/C=C/C(=O)N2CCN(Cc3ccccc3)CC2)cc1 [2b, (2E)-1-(4-benzylpiperazin-1-yl)-3-(4-methoxyphenyl) prop-2-en-1-one] | > 150 |
| O=C(Cn1ccnc1[N+](=O)[O-])NCc1ccccc1 [BZN, Benznidazole, reference compound] | 12.3 ± 3.3 |
